Measured values reported in publication PMC13022283 (Scientific Reports, 2026).
“Also recorded” adds a separate entry of the source.

system: A549 human lung carcinoma cells; test: Fluorescence microscopy of treated cells; assay type: cell-based; settings: A549, 10 μM, 24 h incubation

SMILES | cytotoxicity seen in bright-field images
O=C(Nc1c(F)cccc1F)c1ccc2ncccc2c1 [Compound 4d, N-(2,6 difluorophenyl)quinoline-6-carboxamide] | no signs of cytotoxicity

system: h-NTPDases; test: h-NTPDase activity assay, all four isoenzymes; assay type: biochemical, human; settings: not given
How it was run: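 Human NTPDase1, -2, -3 or -8 came from COS-7 cells transfected with plasmids via Lipofectamine, harvested at 44–48 h, sonicated and cleared of nuclei, with protein measured by Bradford. Enzyme per well was 12, 37, 43 or 63 ng respectively. Compound (0.1 mM final) was pre-incubated 10 min at 37 °C in 50 mM Tris–HCl, 5 mM CaCl2, pH 7.4. The reaction was started with ATP (100 µM), run 15 min, and stopped with malachite green; Pi was read at 630 nm.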

activity against all four h-NTPDase isoenzymes | SMILES
poor activity | O=C(Nc1ccc(I)cc1)c1ccc2ncccc2c1 [Compound 4k, N-(4-Iodophenyl)quinoline-6-carboxamide]
poor activity; also recorded: inactive | O=C(Nc1ccc(F)cc1F)c1ccc2ncccc2c1 [Compound 4e, N-(2,4 difluorophenyl)quinoline-6-carboxamide]
poor activity | Cc1ccc(F)cc1NC(=O)c1ccc2ncccc2c1 [Compound 4l, N-(5-fluoro 2-methylphenyl)quinoline-6-carboxamide]

molecular target: T1, h-NTPDase1 (Homo sapiens, UniProt P49961); test: h-NTPDase activity assay; assay type: biochemical; settings: not given
T1 sequence (P49961 1-510): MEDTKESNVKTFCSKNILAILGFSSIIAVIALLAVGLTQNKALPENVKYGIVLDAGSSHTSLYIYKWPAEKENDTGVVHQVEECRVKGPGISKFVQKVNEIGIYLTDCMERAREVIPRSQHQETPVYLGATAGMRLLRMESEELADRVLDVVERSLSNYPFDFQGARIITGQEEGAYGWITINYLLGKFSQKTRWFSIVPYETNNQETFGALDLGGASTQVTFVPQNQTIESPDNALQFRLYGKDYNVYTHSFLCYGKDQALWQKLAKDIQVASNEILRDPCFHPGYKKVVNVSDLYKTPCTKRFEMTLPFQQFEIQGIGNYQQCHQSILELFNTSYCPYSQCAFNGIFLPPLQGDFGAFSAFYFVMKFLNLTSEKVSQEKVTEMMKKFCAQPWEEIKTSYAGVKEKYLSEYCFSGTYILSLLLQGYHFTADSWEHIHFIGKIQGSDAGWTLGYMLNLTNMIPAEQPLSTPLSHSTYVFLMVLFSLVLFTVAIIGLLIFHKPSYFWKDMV

IC50 [nM] | SMILES
610 ± 90 | O=C(Nc1ccccn1)c1ccc2ncccc2c1 [Compound 4g, N-(pyridin-2-yl)quinoline-6-carboxamide]
6130 ± 640 | Cc1ccc(CNC(=O)c2ccc3ncccc3c2)cc1 [Compound 4c, N-(4-methylbenzyl)quinoline-6-carboxamide]
3460 ± 490 | O=C(NCc1ccc(F)cc1)c1ccc2ncccc2c1 [Compound 4b, N-(4-fluorobenzyl)quinoline-6-carboxamide]

same assay, conditions: read-out: % Inhibition h-NTPDase1

inhibition at 100 µM [%] | SMILES
18.4 | O=C(Nc1ccccc1I)c1ccc2ncccc2c1 [Compound 4h, N-(2-iodophenyl)quinoline-6-carboxamide]
33.8 | O=C(Nc1ccc(I)cc1)c1ccc2ncccc2c1 [Compound 4k, N-(4-Iodophenyl)quinoline-6-carboxamide]
76.1 | O=C(Nc1c(F)cccc1F)c1ccc2ncccc2c1 [Compound 4d, N-(2,6 difluorophenyl)quinoline-6-carboxamide]
58.5 | O=C(Nc1ccccn1)c1ccc2ncccc2c1 [Compound 4g, N-(pyridin-2-yl)quinoline-6-carboxamide]
57.7 | Cc1ccc(CNC(=O)c2ccc3ncccc3c2)cc1 [Compound 4c, N-(4-methylbenzyl)quinoline-6-carboxamide]
32.6 | O=C(Nc1ccc(F)cc1F)c1ccc2ncccc2c1 [Compound 4e, N-(2,4 difluorophenyl)quinoline-6-carboxamide]
32.4 | Cc1ccc(F)cc1NC(=O)c1ccc2ncccc2c1 [Compound 4l, N-(5-fluoro 2-methylphenyl)quinoline-6-carboxamide]
68.9 | O=C(NCc1ccc(F)cc1)c1ccc2ncccc2c1 [Compound 4b, N-(4-fluorobenzyl)quinoline-6-carboxamide]

system: MCF-7 breast cancer cells; test: MTT assay; assay type: cell-based, human; settings: MCF-7, 100 μM, 24 h, 100 µM

SMILES | % Viability [%]
O=C(Nc1ccc(I)cc1)c1ccc2ncccc2c1 [Compound 4k, N-(4-Iodophenyl)quinoline-6-carboxamide] | 43.1

molecular target: T2, h-e5’NT (Homo sapiens, UniProt P21589); test: h-e5’NT activity assay; assay type: biochemical; settings: not given
T2 sequence (P21589 27-574): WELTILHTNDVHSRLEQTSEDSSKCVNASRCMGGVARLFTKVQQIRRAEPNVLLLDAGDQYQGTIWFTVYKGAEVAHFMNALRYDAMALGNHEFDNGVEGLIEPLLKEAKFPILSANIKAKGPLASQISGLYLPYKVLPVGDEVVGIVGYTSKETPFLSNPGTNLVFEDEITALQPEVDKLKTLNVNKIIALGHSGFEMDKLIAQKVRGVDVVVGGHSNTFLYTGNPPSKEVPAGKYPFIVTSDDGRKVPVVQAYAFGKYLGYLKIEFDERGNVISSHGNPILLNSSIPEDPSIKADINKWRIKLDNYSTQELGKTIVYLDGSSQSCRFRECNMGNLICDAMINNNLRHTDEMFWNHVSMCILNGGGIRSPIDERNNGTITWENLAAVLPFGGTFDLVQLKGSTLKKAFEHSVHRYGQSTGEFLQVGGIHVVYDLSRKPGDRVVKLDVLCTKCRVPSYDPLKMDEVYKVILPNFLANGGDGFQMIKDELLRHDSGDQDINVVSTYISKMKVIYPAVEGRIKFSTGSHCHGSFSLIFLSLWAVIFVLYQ
How it was run: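 Human ecto-5′-nucleotidase from transfected COS-7 cells was pre-incubated 10 min at 37 °C with compound (0.1 mM final) in 50 mM Tris–HCl with MgCl₂ and CaCl₂, pH 7.4. The reaction was started with AMP (2 mM solution as added) and run 20 min at 37 °C. Released phosphate was detected with malachite green at 630 nm, in triplicate.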

IC50 [nM] | SMILES
390 ± 100 | O=C(Nc1ccccc1I)c1ccc2ncccc2c1 [Compound 4h, N-(2-iodophenyl)quinoline-6-carboxamide]
340 ± 70 | O=C(Nc1ccccn1)c1ccc2ncccc2c1 [Compound 4g, N-(pyridin-2-yl)quinoline-6-carboxamide]
190 ± 10 | Cc1ccc(CNC(=O)c2ccc3ncccc3c2)cc1 [Compound 4c, N-(4-methylbenzyl)quinoline-6-carboxamide]
540 ± 90 | O=C(Nc1ccc(F)cc1F)c1ccc2ncccc2c1 [Compound 4e, N-(2,4 difluorophenyl)quinoline-6-carboxamide]
470 ± 260 | Cc1ccc(F)cc1NC(=O)c1ccc2ncccc2c1 [Compound 4l, N-(5-fluoro 2-methylphenyl)quinoline-6-carboxamide]

same assay, conditions: read-out: % Inhibition h-e5’NT

inhibition at 100 µM [%] | SMILES
87 | O=C(Nc1ccccc1I)c1ccc2ncccc2c1 [Compound 4h, N-(2-iodophenyl)quinoline-6-carboxamide]
28.4 | O=C(Nc1ccc(I)cc1)c1ccc2ncccc2c1 [Compound 4k, N-(4-Iodophenyl)quinoline-6-carboxamide]
35.6 | O=C(Nc1c(F)cccc1F)c1ccc2ncccc2c1 [Compound 4d, N-(2,6 difluorophenyl)quinoline-6-carboxamide]
82 | O=C(Nc1ccccn1)c1ccc2ncccc2c1 [Compound 4g, N-(pyridin-2-yl)quinoline-6-carboxamide]
50.7 | Cc1ccc(CNC(=O)c2ccc3ncccc3c2)cc1 [Compound 4c, N-(4-methylbenzyl)quinoline-6-carboxamide]
66.9 | O=C(Nc1ccc(F)cc1F)c1ccc2ncccc2c1 [Compound 4e, N-(2,4 difluorophenyl)quinoline-6-carboxamide]
61 | Cc1ccc(F)cc1NC(=O)c1ccc2ncccc2c1 [Compound 4l, N-(5-fluoro 2-methylphenyl)quinoline-6-carboxamide]
37 | O=C(NCc1ccc(F)cc1)c1ccc2ncccc2c1 [Compound 4b, N-(4-fluorobenzyl)quinoline-6-carboxamide]
